Experimental data from ChEMBL document CHEMBL4138319, “Discovery, Synthesis, Pharmacological Profiling, and Biological Characterization of Brintonamides A-E, Novel Dual Protease and GPCR Modulators from a Marine Cyanobacterium” (J Med Chem, 2018).
The source made the active and inactive calls. The calls are words filed in the database; no cut-off is given here. Square brackets hold non-standard residues; d marks the D form. Peptide text beside a SMILES is read from it. * marks the point of attachment. X1 = CC[C@H](C)[C@@H](OC(=O)/C=C/c1ccccc1)C(=O)*; dNMeF = CN[C@H](Cc1ccccc1)C(=O)O; NMeL = CN[C@@H](CC(C)C)C(=O)O

Key:
Kallikrein-7 [1] = molecular target: T1, Kallikrein-7 (Homo sapiens, UniProt P49862); assay: Inhibition of kallikrein 7-mediated Dsg-2 shedding in human MDA-MB-468 cells at 0.01 to 10 uM incubated for 48 hrs by ELISA; type: cell-based
Target sequence in this assay (P49862 30-253 limits assumed): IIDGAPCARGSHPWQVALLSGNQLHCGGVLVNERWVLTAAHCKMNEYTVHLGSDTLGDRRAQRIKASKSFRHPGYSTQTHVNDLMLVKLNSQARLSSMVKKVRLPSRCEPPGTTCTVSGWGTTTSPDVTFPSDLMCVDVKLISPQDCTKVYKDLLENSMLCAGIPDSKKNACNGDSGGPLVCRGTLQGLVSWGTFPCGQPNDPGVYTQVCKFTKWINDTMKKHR

[2] = molecular target: T2, C-C chemokine receptor type 10 (Homo sapiens, UniProt P46092); assay: Antagonist activity at human CCR10 expressed in human U2OS cells assessed as inhibition of CCL27-induced beta-arrestin recruitment pre-incubated for 30 mins before CCL27 stimulation for 90 or 180 mins by chemiluminescence method; type: functional, cell-based
T2 sequence (P46092 whole entry): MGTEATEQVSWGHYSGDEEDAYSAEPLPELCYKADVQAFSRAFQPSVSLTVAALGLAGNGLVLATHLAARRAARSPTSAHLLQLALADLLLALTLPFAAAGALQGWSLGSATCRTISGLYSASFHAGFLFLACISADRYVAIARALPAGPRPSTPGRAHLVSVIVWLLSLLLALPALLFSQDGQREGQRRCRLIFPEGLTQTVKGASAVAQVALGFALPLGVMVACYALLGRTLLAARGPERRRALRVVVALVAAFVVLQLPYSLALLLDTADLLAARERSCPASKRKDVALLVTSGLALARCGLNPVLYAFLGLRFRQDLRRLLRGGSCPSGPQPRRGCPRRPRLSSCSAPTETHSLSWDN
How it was run: (§1)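 PathHunter β-arrestin complementation assay, antagonist mode. Cells co-express ProLink-tagged GPCR and enzyme-acceptor-tagged β-arrestin and are pre-incubated with sample for 30 min at 37 °C or room temperature. Dose-response: 10 points, 3-fold dilutions from 20 μM, in duplicate.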

Chymase = molecular target: T3, Chymase (Homo sapiens, UniProt P23946); assay: Inhibition of chymase (unknown origin) by fluorescence assay
T3 sequence (P23946 whole entry): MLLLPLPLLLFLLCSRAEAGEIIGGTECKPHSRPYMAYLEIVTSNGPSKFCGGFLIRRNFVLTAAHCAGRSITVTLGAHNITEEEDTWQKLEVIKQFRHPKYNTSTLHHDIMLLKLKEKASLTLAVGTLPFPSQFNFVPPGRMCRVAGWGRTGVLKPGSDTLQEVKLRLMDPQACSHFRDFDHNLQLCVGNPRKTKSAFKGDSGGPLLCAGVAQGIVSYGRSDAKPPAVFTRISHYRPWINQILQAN
How it was run: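 Activity followed as a time course of rising fluorescence from a fluorescently labelled peptide substrate. The initial linear slope (signal/min) was used.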

[3] = molecular target: T4, Somatostatin receptor type 3 (Homo sapiens, UniProt P32745); assay: Antagonist activity at human SSTR3 expressed in HEK293 cells assessed as [Tyr1]-somatostatin 14-induced beta-arrestin recruitment pre-incubated for 30 mins before [Tyr1]-somatostatin 14 stimulation for 90 or 180 mins by chemiluminescence method; type: functional, cell-based; how it was run: as §1
T4 sequence (P32745 whole entry): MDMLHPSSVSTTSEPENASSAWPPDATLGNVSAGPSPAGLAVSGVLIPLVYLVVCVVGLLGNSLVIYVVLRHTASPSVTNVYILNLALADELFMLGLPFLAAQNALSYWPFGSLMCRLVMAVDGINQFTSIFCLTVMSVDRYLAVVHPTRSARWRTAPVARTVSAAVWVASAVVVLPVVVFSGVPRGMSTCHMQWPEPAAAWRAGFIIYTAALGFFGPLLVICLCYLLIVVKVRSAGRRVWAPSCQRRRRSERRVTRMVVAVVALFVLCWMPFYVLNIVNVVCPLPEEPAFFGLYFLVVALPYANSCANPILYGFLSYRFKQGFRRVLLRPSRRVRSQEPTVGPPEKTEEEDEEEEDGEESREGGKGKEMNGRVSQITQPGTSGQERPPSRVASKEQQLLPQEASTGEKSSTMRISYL

[4] = molecular target: T4, Somatostatin receptor type 3; assay: Antagonist activity at human SSTR3 expressed in HEK293 cells assessed as [Tyr1]-somatostatin 14-induced beta-arrestin recruitment at 10 uM pre-incubated for 30 mins before [Tyr1]-somatostatin 14 stimulation for 90 or 180 mins by chemiluminescence method; type: functional, cell-based; parameters: scale not given: the % may be the effect or the level left
[5] = molecular target: T5, C-C chemokine receptor type 10 (Homo sapiens) (UniProt P46092); assay: Antagonist activity at CCR10 in human MDA-MB-231 cells assessed as inhibition of CCL27-induced proliferation up to 10 uM preincubated for 2 hrs followed by CCL27 addition measured after 48 hrs by MTT assay; type: functional, cell-based
T5 sequence (whole entry): T2 sequence (P46092 whole entry)
How it was run: (§2)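 MDA-MB-231 cells are seeded at 10,000/well in serum-free DMEM for 24 h, then pretreated with compound for 2 h. CCL27 is added at 1 μg/mL final for 48 h. Viability is measured by MTT and compared with solvent control, mean ± SD, n = 3.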

MDA-MB-231 [6] = assay: Toxicity in human MDA-MB-231 cells assessed as inhibition of proliferation after 48 hrs by MTT assay; type: cell-based; conditions: mda-mb-231, 48 h
How it was run: (§3)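 MDA-MB-231 cells are grown in DMEM with 10% FBS and seeded at 10,000 cells/well for 24 h. Cells are then exposed to graded compound concentrations or DMSO for 48 h. Viability is measured by MTT.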

[7] = molecular target: T5, C-C chemokine receptor type 10 (Homo sapiens); assay: Antagonist activity at CCR10 in human MDA-MB-231 cells assessed as inhibition of CCL27-induced proliferation preincubated for 2 hrs followed by CCL27 addition measured after 48 hrs by MTT assay; type: functional, cell-based; how it was run: as §2
MDA-MB-231 [8] = assay: Antiproliferative activity against human MDA-MB-231 cells after 48 hrs by MTT assay; type: functional, cell-based; conditions: Homo sapiens, MDA-MB-231, 48 h; read-out: IC50; how it was run: as §3
MDA-MB-468 = assay: Antimigratory activity against human MDA-MB-468 cells at 0.1 to 10 uM after 48 hrs; type: functional, cell-based
How it was run: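 Transwell migration through an 8 μm pore membrane. 5000 MDA-MB-468 cells in DMEM with 10% FBS are treated with graded compound concentrations or solvent on both sides for 48 h at 37 °C. Migrated cells are stained with crystal violet and counted. Run in triplicate.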

[9] = molecular target: T6, Substance-K receptor (Homo sapiens) (UniProt P21452); assay: Antagonist activity at human TACR2 expressed in CHOK1 cells assessed as substance P-induced beta-arrestin recruitment at 10 uM pre-incubated for 30 mins before substance P stimulation for 90 or 180 mins by chemiluminescence method; type: functional, cell-based; parameters: scale not given: the % may be the effect or the level left
T6 sequence (whole entry): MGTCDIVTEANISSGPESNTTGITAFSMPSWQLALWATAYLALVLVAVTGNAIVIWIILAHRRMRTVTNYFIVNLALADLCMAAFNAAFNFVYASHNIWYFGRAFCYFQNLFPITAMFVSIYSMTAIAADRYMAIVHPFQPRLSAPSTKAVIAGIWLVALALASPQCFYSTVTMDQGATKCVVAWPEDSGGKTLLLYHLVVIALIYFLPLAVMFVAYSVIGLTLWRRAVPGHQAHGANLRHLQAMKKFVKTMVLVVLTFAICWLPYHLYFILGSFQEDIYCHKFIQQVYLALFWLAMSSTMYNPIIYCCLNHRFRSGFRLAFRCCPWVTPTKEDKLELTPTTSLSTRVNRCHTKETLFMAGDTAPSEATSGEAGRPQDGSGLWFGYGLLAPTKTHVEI

Kallikrein-7 [10] = molecular target: T1, Kallikrein-7; assay: Inhibition of kallikrein 7 (unknown origin) by fluorescence assay
How it was run: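 Protease panel screen: 10-dose titrations, 3-fold serial dilution from 100 μM, singlet. Protease activity is followed as the time-course rise in fluorescence from a labeled peptide substrate, and the initial linear slope (signal/min) is analysed.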
Target sequence in this assay (P49862 whole entry): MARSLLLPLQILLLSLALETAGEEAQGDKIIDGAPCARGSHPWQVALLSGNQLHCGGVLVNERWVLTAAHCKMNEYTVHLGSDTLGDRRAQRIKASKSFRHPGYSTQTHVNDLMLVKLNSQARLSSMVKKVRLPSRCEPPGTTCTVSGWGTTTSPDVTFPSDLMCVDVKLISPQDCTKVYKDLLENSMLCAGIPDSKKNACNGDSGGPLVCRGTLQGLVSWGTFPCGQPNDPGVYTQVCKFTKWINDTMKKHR

Question: With `CC[C@H](C)[C@@H](OC(=O)/C=C/c1ccccc1)C(=O)N1CCC[C@H]1C(=O)NCC(=O)N(C)[C@@H](CC(C)C)C(=O)N[C@@H](C)C(=O)N(C)[C@H](Cc1ccccc1)C(=O)N1CCC[C@H]1C(=O)OC` (X1-PG[NMeL]A[dNMeF]P-OMe) as the compound, how does the inhibition (Kallikrein-7 [1]) read?
Answer: inactive

Question: And the IC50 [2]?
Answer: 0.44 µM

Question: What about the IC50 (Chymase) of the same compound?
Answer: 23.2 µM

Question: And the IC50 [3]?
Answer: 3.12 µM

Question: What about the Activity [4] of the same compound?
Answer: 77%

Question: What about the inhibition [5] of the same compound?
Answer: 10%

Question: And the Activity (MDA-MB-231 [6])?
Answer: Non-Toxic

Question: What about the inhibition [7] of the same compound?
Answer: Dose-dependent effect

Question: What about the IC50 (MDA-MB-231 [8]) of the same compound?
Answer: 16.7 µM

Question: And the Activity (MDA-MB-468)?
Answer: Active

Question: What about the Activity [9] of the same compound?
Answer: 97%

Question: What about the IC50 (Kallikrein-7 [10]) of the same compound?
Answer: 18.9 µM
